ChEMBL document CHEMBL1124749, “Analogues of 1,5-bis(4-amidinophenoxy)pentane (pentamidine) in the treatment of experimental Pneumocystis carinii pneumonia” (J Med Chem, 1990)
Several values for one entry are separate records, joined by “and”; a condition that tells them apart may be missing. Identical values can stand only once.

What was measured:
[1] = test system: Pneumocystis carinii; experiment: (§1) Ability to reduce the severity of PCP in immunosuppressed rats after (iv) administration of 10 mg/kg/day; format: functional
Method in brief: (§2)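 Male Sprague-Dawley rats (150–200 g, barrier raised) were given corticosteroids to induce PCP. From week 6, groups of eight or more received the compound by single daily iv injection in 0.4 mL saline for 14 days, generally at 10 mg/kg. Rats were killed at the end of week 8. GMS-stained lung sections were scored from 0.5 to 4 (4 = >50% involvement), with saline and pentamidine control groups.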

[2] = Cytotoxicity in […], spleen and kidneys for pathologic changes by light microscopy.+ = animals survived without observable distress; format: tissue-based; conditions: rat
Method in brief: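 In corticosteroid-immunosuppressed rats given 14 daily iv doses for PCP, liver, spleen and kidneys were examined for pathology by light microscopy, and health was recorded daily. Toxicity was graded at 10 mg/kg or the highest dose tested on a scale from 0 (no local, clinical or histologic toxicity) to 4+ (≥50% of animals died).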

[3] = test system: Calf thymus DNA; experiment: DNA binding affinity at low ionic strength as change in midpoint; format: nucleic-acid assay; conditions: Bos taurus
[4] = molecular target: T1, Serine protease 1 (Homo sapiens, UniProt P07477); experiment: Inhibition of trypsin by amidase assay.
T1 sequence (P07477 whole entry): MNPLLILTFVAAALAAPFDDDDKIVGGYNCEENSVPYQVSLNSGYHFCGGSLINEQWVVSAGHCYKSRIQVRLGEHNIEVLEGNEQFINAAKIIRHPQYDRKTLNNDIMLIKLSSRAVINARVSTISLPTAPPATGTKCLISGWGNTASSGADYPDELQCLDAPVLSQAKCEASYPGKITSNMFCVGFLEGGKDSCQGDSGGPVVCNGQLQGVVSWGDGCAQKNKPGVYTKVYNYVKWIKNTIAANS

[5] = test system: Pneumocystis carinii; experiment: as §1; format: functional; method in brief: as §2; remark: listed apart in the source
[6] = organism: Rattus norvegicus; experiment: Ability to reduce the severity of PCP in histologic score (represents scattered cysts,25-50% lung involved with small intense areas of infection); format: functional; method in brief: as §2
[7] = test system: Rattus norvegicus; experiment: as §1; format: functional; method in brief: as §2
[8] = organism: Rattus norvegicus; experiment: Ability to reduce the severity of PCP in histologic score (represents >50% lung involved with many intense areas of focal infection); format: functional; method in brief: as §2
[9] = Cytotoxicity in […], spleen and kidneys for pathologic changes by light microscopy.++ = most animals survived, with severe distress and marked local toxicity and some systemic toxicity and histopathologic abnormalities; format: tissue-based; conditions: rat
Method in brief: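 Male Sprague-Dawley rats (150–200 g), corticosteroid-immunosuppressed to induce PCP; from week 6, single daily iv injection for 14 days, usually 10 mg/kg in 0.4 mL saline (lower if insoluble or toxic); killed end of week 8. Liver, spleen, kidneys examined by light microscopy; daily health observation; toxicity graded 0 to 4+ at 10 mg/kg or highest dose tested.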

[10] = test system: Rattus norvegicus; experiment: Ability to reduce the severity of PCP in immunosuppressed rats after(iv) administration of 10 mg/kg/day; format: functional; conditions: in the assay text read “1.25 mg/kg/day” for “10 mg/kg/day”; method in brief: as §2
[11] = test system: Pneumocystis carinii; experiment: Ability to reduce the severity of PCP in immunosuppressed rats after (i.v.) administration of 10 mg/kg/day; format: functional; conditions: route intravenous; method in brief: as §2
[12] = molecular target: T1, Serine protease 1; experiment: Inhibition of trypsin by amidase assay
[13] = test system: Rattus norvegicus; experiment: Ability to reduce the severity of PCP in immunosuppressed rats after (iv)administration; not tested in animals, Insoluble; format: functional, organism-based

ΔTm [3] [°C] | Ki [4] [µM] | SMILES | No. of animals [1] | Toxicity [2] | No. of animals [5] | further results
8.3 | 5.3 | Cl.N=C(N)c1ccc(NCCCCCCNc2ccc(C(=N)N)cc2N)c(N)c1 | 3 | animals survived without observable distress | 1 | –
10.5 | 11.1 | Cl.N=C(N)c1ccc(NCCCCNc2ccc(C(=N)N)cc2N)c(N)c1 | 0 | animals survived without observable distress | 4 | –
10.5 | > 2000 | Cl.c1cc(C2=NCCN2)ccc1OCCCCCOc1ccc(C2=NCCN2)cc1 | – | – | 3 | No. of animals [6]: 0; No. of animals [8]: 0
6.8 | 3.8 | Cl.Cl.N=C(N)c1cccc(OCCCCCOc2cccc(C(=N)N)c2)c1 | 4 | animals survived without observable distress | 3 | –
8.8 | – | Cl.N=C(N)c1ccc(OCCOc2ccc(C(=N)N)cc2N)c(N)c1 | – | – | 4 | No. of animals [6]: 0; No. of animals [8]: 0; Ki [12]: 5 µM
7.3 | 4 | Cl.Cl.N=C(N)c1cccc(OCCCCCCOc2cccc(C(=N)N)c2)c1 | 1 | animals survived without observable distress | 4 | –
16.3 | 1.3 | COc1cc(C(=N)N)ccc1OCCCOc1ccc(C(=N)N)cc1OC.Cl.Cl | 7 | – | 1 | No. of animals [11]: 0
9.6 | 9.1 | Cl.N=C(N)c1ccc(OCCCCOc2ccc(C(=N)N)cc2N)c(N)c1 | 2 | – | 5 | No. of animals [6]: 0; No. of animals [7]: 1; No. of animals [8]: 0
8.1 | 1.8 | Cl.Cl.N=C(N)c1cccc(OCCCCOc2cccc(C(=N)N)c2)c1 | 2 | – | 1 | –
10.7 | 2.3 | Cl.N=C(N)c1ccc(OCCCCCOc2ccc(C(=N)N)cc2)cc1 [PENTAMIDINE HYDROCHLORIDE] | 21 | – | 28 | –
11 | 4.8 | Cl.N=C(N)c1ccc(NCCCCCNc2ccc(C(=N)N)cc2N)c(N)c1 | 3 | animals survived without observable distress | 2 | –

Second part, the compound before the results:

SMILES | ΔTm [3] [°C] | Ki [4] [µM] | No. of animals [1] | Toxicity [2] | No. of animals [5] | further results
Cl.Cl.N=C(N)c1ccc(OCCCOc2ccc(C(=N)N)cc2N)c(N)c1 | 13.6 | 5.8 | 2 | – | 4 | No. of animals [6]: 0; No. of animals [7]: 1; No. of animals [8]: 0
Cl.Cl.N=C(N)c1ccc(OCCCCCOc2ccc(C(=N)N)cc2[N+](=O)[O-])c([N+](=O)[O-])c1 | 9.7 | 1 | 0 | – | 2 | –
Cl.N=C(N)c1ccc(NCCCNc2ccc(C(=N)N)cc2[N+](=O)[O-])c([N+](=O)[O-])c1 | 12.8 | 4.3 | – | – | 0 | No. of animals [7]: 0; Toxicity [9]: most animals survived, with severe distress and marked local toxicity and some systemic toxicity and histopathologic abnormalities
Cl.N=C(N)c1ccc(OCCCCCCOc2ccc(C(=N)N)cc2[N+](=O)[O-])c([N+](=O)[O-])c1 | – | – | – | – | – | No. of animals [10]: 1
Cl.N=C(N)c1ccc(NCCCCNc2ccc(C(=N)N)cc2)cc1 | 10.3 | 1.6 | – | – | 1 | –
Cl.N=C(N)c1ccc(NCCCNc2ccc(C(=N)N)cc2N)c(N)c1 | 11 | 10.3 | 1 | animals survived without observable distress | 4 | –
Cl.Cl.N=C(N)c1ccc(OCCCCOc2ccc(C(=N)N)cc2Cl)c(Cl)c1 | 8.9 | – | – | – | 1 | No. of animals ([7]; in the assay text read “1.25 mg/kg/day” for “10 mg/kg/day”): 0; No. of animals [11]: 2 and 3
Cl.N=C(N)c1ccc(NCCCNc2ccc(C(=N)N)cc2)cc1 | 11.6 | 1.1 | 5 and 2 | animals survived without observable distress | 1 | No. of animals [6]: 0; No. of animals [8]: 0
COc1cc(C(=N)N)ccc1OCCCCCOc1ccc(C(=N)N)cc1OC.Cl.Cl | 12 | 1.3 | 2 | – | 4 | –
COc1cc(C(=N)N)ccc1OCCCCOc1ccc(C(=N)N)cc1OC.Cl.Cl | 10.2 | – | 3 | – | 4 | –
Cl.Cl.N=C(N)c1ccc(OCCCCOc2ccc(C(=N)N)cc2)cc1 | 8.3 | 1.5 | 8 | Non-toxic | 0 | No. of animals [11]: 0
N=C(N)c1ccc(OCCCCCOc2ccc(C(=N)N)cc2Br)c(Br)c1 | – | – | – | – | – | No. of animals [13]: Insoluble
Cl.Cl.N=C(N)c1ccc(OCCCCCCOc2ccc(C(=N)N)cc2)cc1 | 9.1 | 2.7 | 3 | – | 3 | –
Cl.N=C(N)c1ccc(OCCCCCCOc2ccc(C(=N)N)cc2N)c(N)c1 | 9.5 | 293 | – | – | 1 | No. of animals [6]: 3; No. of animals [8]: 0
Cl.Cl.N=C(N)c1ccc(OCCCCOc2ccc(C(=N)N)cc2[N+](=O)[O-])c([N+](=O)[O-])c1 | 8.5 | 5.4 | 0 | – | 0 | –
Cl.Cl.N=C(N)c1cccc(OCCCOc2cccc(C(=N)N)c2)c1 | 7.6 | 1.1 | 2 | – | 1 | –
Cl.N=C(N)c1ccc(OCCCCCOc2ccc(C(=N)N)cc2N)c(N)c1 | 10.8 | 1.8 | – | animals survived without observable distress | 5 | No. of animals [6]: 1; No. of animals [8]: 0
Cl.Cl.N=C(N)c1ccc(OCCCCCOc2ccc(C(=N)N)cc2Cl)c(Cl)c1 | 10.5 | – | 0 | – | 0 | –
Cl.N=C(N)c1ccc(NCCCCCNc2ccc(C(=N)N)cc2[N+](=O)[O-])c([N+](=O)[O-])c1 | 12.7 | 8 | – | – | 3 | No. of animals [11]: 2 and 1
Cl.N=C(N)c1ccc(NCCCCCNc2ccc(C(=N)N)cc2)cc1 | 11.3 | 1.4 | – | – | 2 | –
N=C(N)c1ccc(OCCOc2ccc(C(=N)N)cc2)cc1 | 5.4 | 7.3 | – | – | – | –
Cl.N=C(N)c1ccc(NCCNc2ccc(C(=N)N)cc2N)c(N)c1 | 9.1 | 12.7 | 0 | animals survived without observable distress | 0 | –
Cl.Cl.N=C(N)c1ccc(OCCCOc2ccc(C(=N)N)cc2)cc1 | 14.7 | 3.3 | 3 | animals survived without observable distress | 4 | –
